Laboratory results taken from ChEMBL document CHEMBL1221347, “Identification of 3',4',5'-trimethoxychalcone analogues as potent inhibitors of Helicobacter pylori-induced inflammation in human gastric epithelial cells” (Bioorg Med Chem Lett, 2010).
Converted amounts (≈) assume the structure as drawn. The source made the active and inactive calls. The calls are words filed in the database; no cut-off is given here.

Key:
[1] = test system: Helicobacter pylori; test: Antibacterial activity against multidrug-resistant Helicobacter pylori v1254; format: functional
In short: (§1)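 Minimum bactericidal concentration (MBC), expressed in µM, determined against H. pylori reference strain Hp 26695 and the clinical isolates v1254 and v1354. Both isolates are resistant to metronidazole and clarithromycin. Amoxicillin, clarithromycin and metronidazole served as standard antimicrobial comparators.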

[2] = test system: Helicobacter pylori; test: Antibacterial activity against multidrug-resistant Helicobacter pylori v1354; format: functional; in short: as §1
[3] = test system: Helicobacter pylori; test: Antibacterial activity against Helicobacter pylori Hp 26695; format: functional; in short: as §1
[4] = test system: Helicobacter pylori; test: Inhibition of Helicobacter pylori invasion into human AGS cells at 2.5 uM after 6 hrs; format: functional
In short: (§2)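 AGS cells, untreated or treated with compound, then infected with H. pylori at MOI 50 for 6 h. Bacterial adhesion to, or invasion into, the cells was measured. Compounds tested at 2.5, 5.0 and 10.0 µM. DMSO vehicle and antibiotic controls at 2.5 µM. Values are mean ± SD of at least six independent experiments; Student's t-test against DMSO-treated cells.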

[5] = test system: Helicobacter pylori; test: Inhibition of Helicobacter pylori-induced inflammation in human AGS cells assessed as reduction of IL-8 production at 10 uM by ELISA; format: functional
In short: (§3)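 IL-8 in culture supernatants measured from H. pylori-infected AGS cells pre-treated with compound at 2.5, 5.0 or 10.0 µM. Inhibition calculated against DMSO control-treated cells. Values are mean ± SD of at least three independent experiments.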

[6] = test system: Helicobacter pylori; test: Inhibition of Helicobacter pylori-induced inflammation in human AGS cells assessed as reduction of NF-kappaB activity at 2.5 uM after 6 hrs by luciferase reporter gene assay relative to control; format: functional
In short: (§4)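 AGS cells transfected with an NF-κB luciferase reporter construct. Cells were treated with compound (2.5–10 µM) and infected with H. pylori, then luciferase expression was measured. Activity is expressed relative to DMSO-treated control. Antibiotics at 2.5 µM served as reference. Values are mean ± SD of at least three independent experiments.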

[7] = test system: AGS; test: Cytotoxicity against human AGS cells assessed as cell viability at 0.5 ug/ml by MTT assay; format: cell-based; conditions: in the assay text read “0.5 mg/ml” for “0.5 ug/ml”
In short: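 MTT viability assay on AGS human gastric epithelial cells, run at 0.5 mg/ml, the top concentration used in the H. pylori growth test.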

[8] = test system: Helicobacter pylori; test: Inhibition of Helicobacter pylori adhesion into human AGS cells at 10 uM after 6 hrs; format: functional; in short: as §2
[9] = test system: Helicobacter pylori; test: Inhibition of Helicobacter pylori invasion into human AGS cells at 10 uM after 6 hrs; format: functional; in short: as §2
[10] = test system: Helicobacter pylori; test: Inhibition of Helicobacter pylori-induced inflammation in human AGS cells assessed as reduction of NF-kappaB activity at 10 uM after 6 hrs by luciferase reporter gene assay relative to control; format: functional; in short: as §4
[11] = test system: Helicobacter pylori; test: Inhibition of Helicobacter pylori adhesion into human AGS cells at 5 uM after 6 hrs; format: functional; in short: as §2
[12] = test system: Helicobacter pylori; test: Inhibition of Helicobacter pylori-induced inflammation in human AGS cells assessed as reduction of IL-8 production at 5 uM by ELISA; format: functional; in short: as §3
[13] = test system: Helicobacter pylori; test: Inhibition of Helicobacter pylori-induced inflammation in human AGS cells assessed as reduction of NF-kappaB activity after 6 hrs by luciferase reporter gene assay relative to control; format: functional; in short: as §4
[14] = test system: Helicobacter pylori; test: Inhibition of Helicobacter pylori-induced inflammation in human AGS cells assessed as reduction of IL-8 production at 2.5 uM by ELISA; format: functional; in short: as §3
[15] = test system: Helicobacter pylori; test: Inhibition of Helicobacter pylori invasion into human AGS cells at 5 uM after 6 hrs; format: functional; in short: as §2
[16] = test system: Helicobacter pylori; test: Inhibition of sHelicobacter pylori adhesion into human AGS cells at 2.5 uM after 6 hrs; format: functional; in short: as §2
[17] = test system: Helicobacter pylori; test: Inhibition of Helicobacter pylori-induced inflammation in human AGS cells assessed as reduction of NF-kappaB activity at 5 uM after 6 hrs by luciferase reporter gene assay relative to control; format: functional; in short: as §4

Question: `CC[C@H]1OC(=O)[C@H](C)[C@@H](O[C@H]2C[C@@](C)(OC)[C@@H](O)[C@H](C)O2)[C@H](C)[C@@H](O[C@@H]2O[C@H](C)C[C@H](N(C)C)[C@H]2O)[C@](C)(OC)C[C@@H](C)C(=O)[C@H](C)[C@@H](O)[C@]1(C)O` [CLARITHROMYCIN] was tested. Which MBC [1] did it give?
Answer: Its MBC is 50 µM (≈ 37.4 µg/mL).

Question: And the MBC [2]?
Answer: Its MBC is 25 µM (≈ 18.7 µg/mL).

Question: What about the MBC [3] of the same molecule?
Answer: The MBC was 1.6 µM (≈ 1.2 µg/mL).

Question: And the inhibition at 2.5 µM [4]?
Answer: Its inhibition at 2.5 µM is over 90%.

Question: And the inhibition at 10 µM [5]?
Answer: The inhibition at 10 µM was 81.9%.

Question: And the inhibition [6]?
Answer: The inhibition was “inactive”.

Question: What does the source list for `CC1(C)S[C@@H]2[C@H](NC(=O)[C@H](N)c3ccc(O)cc3)C(=O)N2[C@H]1C(=O)O` [AMOXICILLIN]?
Answer: MBC [1]: 12.5 µM (≈ 4.57 µg/mL); MBC [2]: 12.5 µM (≈ 4.57 µg/mL); MBC [3]: 12.5 µM (≈ 4.57 µg/mL); inhibition at 2.5 µM [4]: > 90%; inhibition at 10 µM [5]: 81.9%; inhibition [6]: inactive

Question: For `Cc1ncc([N+](=O)[O-])n1CCO` [METRONIDAZOLE], which MBC [1] is on record?
Answer: Its MBC is 400 µM (≈ 68.5 µg/mL).

Question: What about the MBC [2] of the same molecule?
Answer: Its MBC is 800 µM (≈ 137 µg/mL).

Question: What about the MBC [3] of the same molecule?
Answer: The MBC was 25 µM (≈ 4.28 µg/mL).

Question: What about the inhibition at 2.5 µM [4] of the same molecule?
Answer: Its inhibition at 2.5 µM is 20%.

Question: What about the inhibition at 10 µM [5] of the same molecule?
Answer: Its inhibition at 10 µM is 81.9%.

Question: What about the inhibition [6] of the same molecule?
Answer: The inhibition was “inactive”.

Question: How did the Activity [7] turn out when `COc1ccc(/C=C/C(=O)c2cc(OC)c(OC)c(OC)c2)cc1` was run?
Answer: The Activity was “Non-toxic”.

Question: What about the MBC [1] of the same molecule?
Answer: The MBC was 100 µM (≈ 32.8 µg/mL).

Question: What about the inhibition [8] of the same molecule?
Answer: Its inhibition is “Active”.

Question: What about the MBC [2] of the same molecule?
Answer: The MBC was 100 µM (≈ 32.8 µg/mL).

Question: What about the inhibition [9] of the same molecule?
Answer: The inhibition was “Active”.

Question: And the MBC [3]?
Answer: Its MBC is 100 µM (≈ 32.8 µg/mL).

Question: And the inhibition [4]?
Answer: Its inhibition is “inactive”.

Question: What about the inhibition at 10 µM [5] of the same molecule?
Answer: Its inhibition at 10 µM is 59.4%.

Question: And the inhibition at 2.5 µM [6]?
Answer: The inhibition at 2.5 µM was 14.7%.

Question: What about the inhibition at 10 µM [10] of the same molecule?
Answer: Its inhibition at 10 µM is 66%.

Question: What about the inhibition [11] of the same molecule?
Answer: The inhibition was “Active”.

Question: What about the inhibition at 5 µM [12] of the same molecule?
Answer: Its inhibition at 5 µM is 23.4%.

Question: What about the inhibition [13] of the same molecule?
Answer: The inhibition was “Dose-dependent effect”.

Question: What about the inhibition at 2.5 µM [14] of the same molecule?
Answer: Its inhibition at 2.5 µM is 8%.

Question: What about the inhibition [15] of the same molecule?
Answer: The inhibition was “Active”.

Question: For `COc1cccc(/C=C/C(=O)c2cc(OC)c(OC)c(OC)c2)c1OC`, which Activity [7] is on record?
Answer: Its Activity is “Non-toxic”.

Question: What about the MBC [1] of the same molecule?
Answer: The MBC was 50 µM (≈ 17.9 µg/mL).

Question: What about the inhibition at 10 µM [8] of the same molecule?
Answer: Its inhibition at 10 µM is 99.9%.

Question: What about the MBC [2] of the same molecule?
Answer: Its MBC is 25 µM (≈ 8.96 µg/mL).

Question: And the inhibition [9]?
Answer: The inhibition was “Active”.

Question: What about the MBC [3] of the same molecule?
Answer: The MBC was 25 µM (≈ 8.96 µg/mL).

Question: And the inhibition [4]?
Answer: Its inhibition is “inactive”.

Question: And the inhibition at 10 µM [5]?
Answer: The inhibition at 10 µM was 87%.

Question: What about the inhibition at 2.5 µM [6] of the same molecule?
Answer: The inhibition at 2.5 µM was 39.8%.

Question: And the inhibition at 10 µM [10]?
Answer: The inhibition at 10 µM was 90.6%.

Question: And the inhibition at 5 µM [11]?
Answer: The inhibition at 5 µM was 73.3%.

Question: What about the inhibition at 5 µM [12] of the same molecule?
Answer: Its inhibition at 5 µM is 65.2%.

Question: What about the inhibition [13] of the same molecule?
Answer: Its inhibition is “Dose-dependent effect”.

Question: What about the inhibition at 2.5 µM [14] of the same molecule?
Answer: The inhibition at 2.5 µM was 24.6%.

Question: What about the inhibition at 2.5 µM [16] of the same molecule?
Answer: Its inhibition at 2.5 µM is 66.6%.

Question: And the inhibition [15]?
Answer: The inhibition was “Active”.

Question: With `COc1cc(/C=C/C(=O)c2cc(OC)c(OC)c(OC)c2)ccc1O` as the molecule, how does the inhibition at 5 µM [17] read?
Answer: Its inhibition at 5 µM is 98.6%.

Question: And the Activity [7]?
Answer: Its Activity is “Non-toxic”.

Question: And the MBC [1]?
Answer: The MBC was 12.5 µM (≈ 4.3 µg/mL).

Question: And the MBC [2]?
Answer: The MBC was 12.5 µM (≈ 4.3 µg/mL).

Question: What about the inhibition at 10 µM [9] of the same molecule?
Answer: The inhibition at 10 µM was 100%.

Question: And the MBC [3]?
Answer: The MBC was 12.5 µM (≈ 4.3 µg/mL).

Question: What about the inhibition at 2.5 µM [4] of the same molecule?
Answer: The inhibition at 2.5 µM was 57.6%.

Question: And the inhibition at 2.5 µM [6]?
Answer: Its inhibition at 2.5 µM is 86.1%.

Question: And the inhibition at 10 µM [10]?
Answer: Its inhibition at 10 µM is 99.9%.

Question: And the inhibition at 5 µM [11]?
Answer: Its inhibition at 5 µM is 98.8%.

Question: What about the inhibition [13] of the same molecule?
Answer: Its inhibition is “Dose-dependent effect”.

Question: What about the inhibition at 2.5 µM [16] of the same molecule?
Answer: The inhibition at 2.5 µM was 88.2%.

Question: What about the inhibition at 5 µM [15] of the same molecule?
Answer: The inhibition at 5 µM was 91%.
